Measured values as given in ChEMBL document CHEMBL3351344 (J Med Chem, 2014).

Experiments:
[1] = molecular target: T1, Retinol-binding protein 4 (Homo sapiens, UniProt P02753)
[2] = molecular target: T1, Retinol-binding protein 4; remark: listed apart in the source
Liver microsome [3] = assay: Metabolic stability in human liver microsomes assessed as compound remaining at 10 uM after 30 mins; type: ADME; conditions: 0.5 h
Method in brief: (§1)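 Compound at 10 µM was incubated for 30 min with liver microsomes (H = human, R = rat). Stability was expressed as percent of compound remaining.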

Liver microsome [4] = assay: Metabolic stability in rat liver microsomes assessed as compound remaining at 10 uM after 30 mins; type: ADME; conditions: 0.5 h
Method in brief: as §1

[5] = Aqueous kinetic solubility of the compound in pH 7.4 PBS buffer; type: physicochemical
Cytochrome P450 2C9 = Cytochrome P450 2C9 (Homo sapiens, UniProt P11712); assay: Inhibition of CYP2C9 (unknown origin)
Cytochrome P450 2C9, sequence (P11712 whole entry): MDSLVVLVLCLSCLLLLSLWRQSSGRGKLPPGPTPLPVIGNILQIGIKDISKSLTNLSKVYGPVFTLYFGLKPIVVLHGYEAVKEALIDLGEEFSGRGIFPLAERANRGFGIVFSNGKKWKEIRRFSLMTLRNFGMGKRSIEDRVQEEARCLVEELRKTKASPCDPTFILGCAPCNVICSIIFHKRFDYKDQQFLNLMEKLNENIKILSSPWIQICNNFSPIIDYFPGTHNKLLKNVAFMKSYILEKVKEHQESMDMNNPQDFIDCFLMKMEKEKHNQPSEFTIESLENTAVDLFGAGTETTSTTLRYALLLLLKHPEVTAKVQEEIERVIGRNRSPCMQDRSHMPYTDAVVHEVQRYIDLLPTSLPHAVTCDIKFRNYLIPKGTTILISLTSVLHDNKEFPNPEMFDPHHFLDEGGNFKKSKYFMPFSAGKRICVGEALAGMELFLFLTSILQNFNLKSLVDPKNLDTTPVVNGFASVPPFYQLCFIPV

Cytochrome P450 2C19 = Cytochrome P450 2C19 (Homo sapiens, UniProt P33261); assay: Inhibition of CYP2C19 (unknown origin)
Cytochrome P450 2C19, sequence (P33261 whole entry): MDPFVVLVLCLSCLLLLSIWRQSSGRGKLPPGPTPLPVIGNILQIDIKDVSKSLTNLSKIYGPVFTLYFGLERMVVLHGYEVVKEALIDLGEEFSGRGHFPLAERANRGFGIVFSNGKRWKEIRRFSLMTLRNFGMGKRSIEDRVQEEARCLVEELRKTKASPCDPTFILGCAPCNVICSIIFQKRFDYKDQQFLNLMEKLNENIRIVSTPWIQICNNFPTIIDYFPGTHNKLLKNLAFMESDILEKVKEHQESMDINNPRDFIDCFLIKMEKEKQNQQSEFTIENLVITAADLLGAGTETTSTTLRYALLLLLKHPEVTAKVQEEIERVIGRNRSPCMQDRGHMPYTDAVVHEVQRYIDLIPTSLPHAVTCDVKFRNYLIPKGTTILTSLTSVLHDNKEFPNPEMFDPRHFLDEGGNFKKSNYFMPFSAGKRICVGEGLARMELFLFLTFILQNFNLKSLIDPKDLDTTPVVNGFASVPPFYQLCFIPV

Cytochrome P450 2D6 = Cytochrome P450 2D6 (Homo sapiens, UniProt P10635); assay: Inhibition of CYP2D6 (unknown origin)
Cytochrome P450 2D6, sequence (P10635 whole entry): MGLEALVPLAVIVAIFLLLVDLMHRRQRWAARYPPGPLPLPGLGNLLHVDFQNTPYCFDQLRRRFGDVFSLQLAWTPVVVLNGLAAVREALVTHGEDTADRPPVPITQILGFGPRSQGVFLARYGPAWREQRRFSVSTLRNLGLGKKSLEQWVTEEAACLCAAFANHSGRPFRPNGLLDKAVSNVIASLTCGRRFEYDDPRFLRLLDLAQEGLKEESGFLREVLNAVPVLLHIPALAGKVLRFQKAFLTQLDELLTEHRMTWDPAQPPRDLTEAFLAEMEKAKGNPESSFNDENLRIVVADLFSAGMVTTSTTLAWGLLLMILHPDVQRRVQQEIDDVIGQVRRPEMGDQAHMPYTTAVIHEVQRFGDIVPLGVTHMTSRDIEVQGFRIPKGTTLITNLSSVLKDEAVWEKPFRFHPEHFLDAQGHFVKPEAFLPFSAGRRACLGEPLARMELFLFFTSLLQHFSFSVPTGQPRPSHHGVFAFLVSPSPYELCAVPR

Cytochrome P450 3A4 = Cytochrome P450 3A4 (Homo sapiens, UniProt P08684); assay: Inhibition of CYP3A4 (unknown origin)
Cytochrome P450 3A4, sequence (P08684 whole entry): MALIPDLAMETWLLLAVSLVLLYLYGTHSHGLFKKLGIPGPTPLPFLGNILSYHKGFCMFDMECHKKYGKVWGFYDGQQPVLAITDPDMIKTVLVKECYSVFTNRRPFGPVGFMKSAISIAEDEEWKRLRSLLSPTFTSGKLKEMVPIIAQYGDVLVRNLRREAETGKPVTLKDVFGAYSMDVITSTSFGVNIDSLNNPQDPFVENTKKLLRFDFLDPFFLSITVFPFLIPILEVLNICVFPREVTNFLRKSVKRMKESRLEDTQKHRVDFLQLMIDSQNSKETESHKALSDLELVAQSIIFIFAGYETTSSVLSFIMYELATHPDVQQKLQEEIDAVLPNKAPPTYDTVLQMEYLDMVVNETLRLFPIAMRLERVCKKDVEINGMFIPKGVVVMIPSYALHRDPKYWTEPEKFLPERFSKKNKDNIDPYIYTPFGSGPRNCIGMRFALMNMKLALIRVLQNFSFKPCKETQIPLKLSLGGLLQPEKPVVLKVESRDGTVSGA

[6] = Cmax in Sprague-Dawley rat plasma at 0.5 mg/kg, iv; type: ADME, organism-based; design: dose 0.5 mg/kg, route intravenous
Method in brief: (§2)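 Groups of three drug-naive adult male Sprague-Dawley rats. Dosing was iv at 0.5 mg/kg once on day 0, or po at 5 mg/kg once on day 0 or once daily from day 0 to day 6. Cmax is the maximum observed plasma concentration. Pre-dose plasma was also sampled on day 6, and urine was collected 0–48 h after iv dosing.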

[7] = Cmax in Sprague-Dawley rat plasma at 5 mg/kg, po; type: ADME, organism-based; design: dose 5 mg/kg, route oral
Method in brief: as §2

[8] = Apparent half-life of the terminal phase of elimination in Sprague-Dawley rat plasma at 0.5 mg/kg, iv; type: ADME, organism-based; design: dose 0.5 mg/kg, route intravenous; conditions: read-out: betat1/2(app) (converted)
Method in brief: (§3)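 Three drug-naive adult male Sprague-Dawley rats per group, given a single iv dose on day 0. Compound was measured in plasma over time. Parameters were derived from the plasma concentration–time curve: terminal-phase half-life, total body clearance, and steady-state volume of distribution. Urine was also collected from 0 to 48 h.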

[9] = Apparent half-life of the terminal phase of elimination in Sprague-Dawley rat plasma at 5 mg/kg, po; type: ADME, organism-based; design: dose 5 mg/kg, route oral; conditions: read-out: betat1/2(app) (converted)
Method in brief: (§4)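 Adult male Sprague-Dawley rats, drug-naive, three per group. Plasma levels gave the terminal-phase half-life. Bioavailability F = (AUCINF po × dose iv) ÷ (AUCINF iv × dose po), using a 0.5 mg/kg iv reference group.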

[10] = AUClast in Sprague-Dawley rat plasma at 0.5 mg/kg, iv; type: ADME, organism-based; design: time 0 - last, dose 0.5 mg/kg, route intravenous
Method in brief: (§5)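 Single intravenous dose of 0.5 mg/kg given on day 0 to a group of three drug-naive adult male Sprague-Dawley rats. Compound was measured in plasma over time, and urine was collected from 0 to 48 h. AUClast runs from 0 to the last quantifiable time point; AUC(0–inf) is extrapolated to infinity. Values are group means.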

[11] = AUClast in Sprague-Dawley rat plasma at 5 mg/kg, po; type: ADME, organism-based; design: time 0 - last, dose 5 mg/kg, route oral
Method in brief: (§6)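 Oral dosing at 5 mg/kg in groups of three drug-naive adult male Sprague-Dawley rats, given either once on day 0 or once daily from day 0 to day 6. Plasma was sampled after the day 0 or day 6 dose. AUClast runs from 0 to the last quantifiable point; AUC(0–inf) is extrapolated to infinity. Values are means.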

[12] = AUC (0 to infinity) in Sprague-Dawley rat plasma at 0.5 mg/kg, iv; type: ADME, organism-based; design: time infinity, dose 0.5 mg/kg, route intravenous
Method in brief: as §5

[13] = AUC (0 to infinity) in Sprague-Dawley rat plasma at 5 mg/kg, po; type: ADME, organism-based; design: time infinity, dose 5 mg/kg, route oral
Method in brief: as §6

[14] = Clearance in Sprague-Dawley rat plasma at 0.5 mg/kg, iv; type: ADME, organism-based; design: dose 0.5 mg/kg, route intravenous
Method in brief: as §3

[15] = Volume of distribution at steady state in Sprague-Dawley rat plasma at 0.5 mg/kg, iv; type: ADME, organism-based; design: dose 0.5 mg/kg, route intravenous; conditions: read-out: Vdss
Method in brief: as §3

[16] = Oral bioavailability in Sprague-Dawley rat plasma at 5 mg/kg; type: ADME, organism-based
Method in brief: as §4

in vivo [17] = conditions: Sprague-Dawley, rat, plasma, iv, 0.5 mg/kg
in vivo [18] = conditions: Sprague-Dawley, rat, plasma, po, 5 mg/kg

Structure (SMILES) | IC50 [1] | IC50 [2] | Stability (Liver microsome [3]) | Stability (Liver microsome [4]) | Kinetic_solubility [5] | also measured
O=C(O)[C@H](NC(=O)N1C[C@H]2C[C@@H](c3ccccc3C(F)(F)F)C[C@H]2C1)c1ccccc1 | 1.32 µM | 8.34 µM |  |  |  | 
O=C(O)c1ccccc1NC(=O)N1C[C@@H]2[C@H](C1)[C@H]2c1ccccc1C(F)(F)F | > 3 µM |  |  |  |  | 
COc1ccc(NC(=O)N2C[C@H]3C[C@@H](c4ccccc4C(F)(F)F)C[C@H]3C2)c(C(=O)O)c1 | 0.17 µM |  | 89% | 72% | 34 µM | IC50 (Cytochrome P450 2C9): 13 µM; IC50 (Cytochrome P450 2C19): 75 µM; IC50 (Cytochrome P450 2D6): > 100 µM; IC50 (Cytochrome P450 3A4): 8 µM
CN(CCOc1ccc(F)cc1C(C)(C)C)C(=O)Nc1ccccc1C(=O)O | 0.141 µM |  | 3.2% |  |  | 
O=C(O)c1ccccc1NC(=O)N1CC2(C1)CN(c1ccccc1C(F)(F)F)C2 | > 3 µM |  |  |  |  | 
CS(=O)(=O)c1ccc(NC(=O)N2C[C@H]3C[C@@H](c4ccccc4C(F)(F)F)C[C@H]3C2)c(C(=O)O)c1 | 0.163 µM | 1.55 µM | 100% | 100% | > 100 µM | IC50 (Cytochrome P450 2C9): 8.7 µM; IC50 (Cytochrome P450 2C19): 32 µM; IC50 (Cytochrome P450 2D6): > 100 µM; IC50 (Cytochrome P450 3A4): 42 µM
O=C(O)c1cnncc1NC(=O)N1C[C@H]2C[C@@H](c3ccccc3C(F)(F)F)C[C@H]2C1 | 0.024 µM | 0.121 µM | 97% | 61% | > 100 µM | IC50 (Cytochrome P450 2C9): 17 µM; IC50 (Cytochrome P450 2C19): 6 µM; IC50 (Cytochrome P450 2D6): > 100 µM; IC50 (Cytochrome P450 3A4): 12 µM
O=C(O)[C@@H](NC(=O)N1C[C@H]2C[C@@H](c3ccccc3C(F)(F)F)C[C@H]2C1)c1ccccc1 | 0.124 µM | 0.829 µM |  |  |  | 
O=C(O)C(=O)N1CCC(c2ccccc2C(F)(F)F)CC1 | 0.234 µM | 3.13 µM |  |  |  | 
O=C(O)c1ccccc1NC(=O)N1CCC2(CCc3ccccc32)CC1 | 3.76 µM |  |  |  |  | 
C[C@@H](NC(=O)N1C[C@H]2C[C@@H](c3ccccc3C(F)(F)F)C[C@H]2C1)C(=O)O | > 3 µM |  |  |  |  | 
O=C(O)CCC(=O)N1CCC(c2ccccc2C(F)(F)F)CC1 | > 3 µM |  |  |  |  | 
CN(CCOc1ccc(Cl)cc1C(C)(C)C)C(=O)Nc1ccccc1C(=O)O | > 3 µM |  |  |  |  | 
O=C(O)c1cnccc1NC(=O)N1C[C@H]2C[C@@H](c3ccccc3C(F)(F)F)C[C@H]2C1 | 0.0187 µM | 0.179 µM | 81% | 82% | 29 µM | IC50 (Cytochrome P450 2C9): 5.6 µM; IC50 (Cytochrome P450 2C19): 2.1 µM; IC50 (Cytochrome P450 2D6): > 100 µM; IC50 (Cytochrome P450 3A4): < 0.046 µM
O=C(O)C1CCCN1C(=O)N1CCC(c2ccccc2C(F)(F)F)CC1 (racemic) | > 3 µM |  |  |  |  | 
O=C(O)c1ccccc1NC(=O)N1CC(Oc2ccccc2C(F)(F)F)C1 | 1.44 µM |  |  |  |  | 
O=C(O)c1ccccc1NC(=O)N1CCc2ccccc2CC1 | > 3 µM |  |  |  |  | 

Structure (SMILES) | IC50 [1] | IC50 [2] | Stability (Liver microsome [3]) | Stability (Liver microsome [4]) | Kinetic_solubility [5] | also measured
O=C(O)c1ccccc1NC(=O)N1C[C@H]2C[C@@H](c3ccccc3C(F)(F)F)C[C@H]2C1 | 0.0727 µM | 0.294 µM | 100% | 75% | 55 µM | IC50 (Cytochrome P450 2C9): 0.34 µM; IC50 (Cytochrome P450 2C19): 29 µM; IC50 (Cytochrome P450 2D6): > 100 µM; IC50 (Cytochrome P450 3A4): 28 µM; Cmax [6]: 2940 ng/mL; Cmax [7]: 7830 ng/mL; half-life [8]: 10.3 h; half-life [9]: 7.6 h; AUC(0-t) [10]: 13200 ng·h/mL; AUC(0-t) [11]: 62100 ng·h/mL; AUC(0-inf) [12]: 14300 ng·h/mL; AUC(0-inf) [13]: 63000 ng·h/mL; clearance [14]: 0.588 mL/min/kg; Vd [15]: 0.523 L/kg; bioavailability [16]: 44%; Tmax (in vivo [17]): 4.98 min; Tmax (in vivo [18]): 0.33 h
O=C(O)c1ccccc1NC(=O)N1CCC(c2ccccc2C(F)(F)F)CC1 |  |  | 3% | 85% | 57 µM | IC50 (Cytochrome P450 2C9): > 100 µM; IC50 (Cytochrome P450 2C19): 52 µM; IC50 (Cytochrome P450 2D6): 100 µM
Cc1cc(NC(=O)N2C[C@H]3C[C@@H](c4ccccc4C(F)(F)F)C[C@H]3C2)c(C(=O)O)cn1 |  |  | 71% | 76% | 93 µM | IC50 (Cytochrome P450 2C9): 1 µM; IC50 (Cytochrome P450 2C19): 12 µM; IC50 (Cytochrome P450 2D6): > 100 µM; IC50 (Cytochrome P450 3A4): 1.1 µM
CN(CCOc1ccccc1C(F)(F)F)C(=O)Nc1ccccc1C(=O)O | 1.9 µM | 2.65 µM |  |  |  | 
O=C(O)c1ccccc1NC(=O)N1CC(c2ccccc2C(F)(F)F)C1 | > 3 µM | 8.38 µM |  |  |  | 
O=C(O)c1cc(Cl)ccc1NC(=O)N1C[C@H]2C[C@@H](c3ccccc3C(F)(F)F)C[C@H]2C1 | […] |  | 89% | 87% | 60 µM | 
CN(CCOc1ccccc1C(C)(C)C)C(=O)Nc1ccccc1C(=O)O |  |  | 1.1% |  |  | 
O=C(NS(=O)(=O)c1ccccc1)c1ccccc1NC(=O)N1CCC(c2ccccc2C(F)(F)F)CC1 | > 3 µM |  |  |  |  | 
O=C(NS(=O)(=O)C1CC1)c1ccccc1NC(=O)N1CCC(c2ccccc2C(F)(F)F)CC1 | 0.244 µM | 5.31 µM |  |  |  | 
O=C(O)c1ccccc1NC(=O)N1C[C@@H]2[C@H](C1)[C@@H]2c1ccccc1C(F)(F)F | > 3 µM |  |  |  |  | 
O=C(O)c1cccnc1NC(=O)N1C[C@H]2C[C@@H](c3ccccc3C(F)(F)F)C[C@H]2C1 | > 3 µM |  | 83% | 81% | 82 µM | IC50 (Cytochrome P450 2C9): 27 µM; IC50 (Cytochrome P450 2C19): 33 µM; IC50 (Cytochrome P450 2D6): > 100 µM; IC50 (Cytochrome P450 3A4): > 100 µM
O=C(O)c1ccccc1NC(=O)N1C[C@H]2C[C@H](c3ccccc3C(F)(F)F)C[C@H]2C1 | > 3 µM |  |  |  |  | 
C[C@H](NC(=O)N1C[C@H]2C[C@@H](c3ccccc3C(F)(F)F)C[C@H]2C1)C(=O)O | 1.48 µM |  |  |  |  | 
CS(=O)(=O)NC(=O)c1ccccc1NC(=O)N1CCC(c2ccccc2C(F)(F)F)CC1 | 0.298 µM |  |  |  |  | 
O=C(O)c1cc(F)ccc1NC(=O)N1C[C@H]2C[C@@H](c3ccccc3C(F)(F)F)C[C@H]2C1 | 0.0888 µM | 0.285 µM | 57% | 100% | 55 µM | IC50 (Cytochrome P450 2C9): 0.33 µM; IC50 (Cytochrome P450 2C19): 31 µM; IC50 (Cytochrome P450 2D6): > 100 µM; IC50 (Cytochrome P450 3A4): 53 µM
O=C(O)CC(=O)N1CCC(c2ccccc2C(F)(F)F)CC1 | 1.47 µM |  |  |  |  | 
